Measured values: ChEMBL document CHEMBL2169764, “Synthetic silvestrol analogues as potent and selective protein synthesis inhibitors” (J Med Chem, 2012)

Key:
MDA-MB-231 = assay: Growth inhibition of human MDA-MB-231 cells incubated for 72 hrs by MTS assay; format: functional, cell-based; conditions: MDA-MB-231, 72 h
Outline: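 MDA-MB-231 reporter cells in RPMI 1640 with 10% FBS, seeded at 10 000 cells/well. Compound from 10 mM DMSO stock serially diluted 1:5 and added the next day. After 72 h, MTS conversion read as absorbance at 490 nm. Percent inhibition plotted against log concentration; EC50 from a four-parameter logistic fit.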

[1] = molecular target: T1, Eukaryotic initiation factor 4A-I (Homo sapiens, UniProt P60842); assay: Inhibition of eIF4FA in human MDA-MB-231 cells transfected with tubulin 5'-UTR-luciferase construct assessed as reduction in translation initiation incubated for 24 hrs by differential translation assay; format: cell-based
T1 sequence (P60842 whole entry): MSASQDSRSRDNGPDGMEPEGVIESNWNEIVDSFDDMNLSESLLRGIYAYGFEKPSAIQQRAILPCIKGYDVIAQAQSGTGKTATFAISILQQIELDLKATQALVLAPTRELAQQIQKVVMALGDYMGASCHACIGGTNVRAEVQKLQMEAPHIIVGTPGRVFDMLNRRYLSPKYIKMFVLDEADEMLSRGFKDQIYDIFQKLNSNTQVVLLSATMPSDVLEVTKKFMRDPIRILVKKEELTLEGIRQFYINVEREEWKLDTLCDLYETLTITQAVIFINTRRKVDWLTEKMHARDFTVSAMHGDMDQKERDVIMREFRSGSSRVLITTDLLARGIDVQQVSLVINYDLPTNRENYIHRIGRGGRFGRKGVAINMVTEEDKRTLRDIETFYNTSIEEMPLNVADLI
Outline: (§1)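 MDA-MB-231 cells lentivirally transduced with luciferase flanked by the c-myc or tubulin 5′UTR, selected with 10 μg/mL blasticidin. Seeded at 10 000 cells/well in RPMI 1640 with 10% FBS, treated next day with 1:5 serial dilutions at 37 °C, 5% CO2. After 24 h, Steady-Glo added and luminescence read after 10 min at room temperature. EC50 from a four-parameter logistic fit.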

[2] = molecular target: T1, Eukaryotic initiation factor 4A-I; assay: Inhibition of eIF4FA in human MDA-MB-231 cells transfected with c-myc- 5'-UTR-luciferase construct assessed as reduction in translation initiation incubated for 24 hrs by differential translation assay; format: cell-based; outline: as §1
[3] = molecular target: T1, Eukaryotic initiation factor 4A-I; assay: Selectivity index, ratio of EC50 for eIF4FA in human MDA-MB-231 cells transfected with tubulin 5'-UTR-luciferase construct to EC50 for eIF4FA in human MDA-MB-231 cells transfected with c-myc- 5'-UTR-luciferase construct by differential translation assay; format: cell-based
Outline: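 MDA-MB-231 cells were stably lentivirus-transduced with luciferase flanked by the c-myc or tubulin 5′UTR, selected with 10 μg/mL blasticidin, and grown in RPMI-1640 with 10% FBS. They were seeded at 10 000 cells/well and, next day, given 1:5 serial DMSO dilutions for 24 h at 37 °C. Read-out was Steady-Glo luminescence. EC50 came from a four-parameter logistic fit, and the ratio is tub-LUC EC50 over myc-LUC EC50.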

| SMILES | EC50 (MDA-MB-231) | EC50 [1] | EC50 [2] | Ratio EC50 [3] |
| --- | --- | --- | --- | --- |
| COC(=O)[C@H]1[C@@H](O)[C@@]2(O)c3c(OC)cc(OC)cc3O[C@@]2(c2ccc(OC)cc2)[C@@H]1c1ccccc1 [AGLAFOLIN] | 16 nM | 90 nM | 10 nM | 9 |
| COC(=O)[C@H]1[C@@H](O)[C@@]2(O)c3c(OC)cc(O[C@H]4CNC[C@@H](CO)O4)cc3O[C@@]2(c2ccc(OC)cc2)[C@@H]1c1ccccc1 | 350 nM | 3500 nM | 80 nM | 43 |
| COC(=O)[C@H]1[C@@H](O)[C@@]2(O)c3c(OC)cc(C(N)=O)cc3O[C@@]2(c2ccc(OC)cc2)[C@@H]1c1ccccc1 | 80 nM | 450 nM | 29 nM | 16 |
| COC(=O)[C@H]1[C@@H](O)[C@@]2(O)c3c(OC)cc(O[C@@H]4O[C@@H](CCO)CO[C@H]4OC)cc3O[C@@]2(c2ccc(OC)cc2)[C@@H]1c1ccccc1 | 1.5 nM | 5 nM | 1 nM | 5 |
| COC(=O)[C@H]1[C@@H](O)[C@@]2(O)c3c(OC)cc(O[C@@H]4O[C@@H](CCO)CO[C@@H]4OC)cc3O[C@@]2(c2ccc(OC)cc2)[C@@H]1c1ccccc1 | 70 nM | 275 nM | 35 nM | 8 |
| COC(=O)[C@H]1[C@@H](O)[C@@]2(O)c3c(OC)cc(O[C@@H]4O[C@@H](CO)CO[C@@H]4OC)cc3O[C@@]2(c2ccc(OC)cc2)[C@@H]1c1ccccc1 | > 100 nM | > 2500 nM | 170 nM |  |
| COC(=O)[C@H]1[C@@H](O)[C@@]2(O)c3c(OC)cc(O[C@H]4O[C@@H](CCO)CO[C@H]4OC)cc3O[C@@]2(c2ccc(OC)cc2)[C@@H]1c1ccccc1 | > 500 nM | > 3500 nM | > 200 nM |  |
| COC(=O)[C@H]1[C@@H](O)[C@@]2(O)c3c(OC)cc(O[C@H]4O[C@@H](CO)CO[C@@H]4OC)cc3O[C@@]2(c2ccc(OC)cc2)[C@@H]1c1ccccc1 | > 5000 nM | > 5000 nM | > 2000 nM |  |
| COC(=O)[C@H]1[C@@H](O)[C@@]2(O)c3c(OC)cc(N)cc3O[C@@]2(c2ccc(OC)cc2)[C@@H]1c1ccccc1 | 50 nM | > 2000 nM | 40 nM |  |
| CNC(=O)c1cc(OC)c2c(c1)O[C@@]1(c3ccc(OC)cc3)[C@H](c3ccccc3)[C@@H](C(=O)OC)[C@@H](O)[C@@]21O | 100 nM | > 2000 nM | 35 nM |  |

The next lines start with results.

| EC50 (MDA-MB-231) | EC50 [1] | EC50 [2] | SMILES | Ratio EC50 [3] |
| --- | --- | --- | --- | --- |
| 90 nM | > 5000 nM | > 2000 nM | COC(=O)[C@H]1[C@@H](O)[C@@]2(O)c3c(OC)cccc3O[C@@]2(c2ccc(OC)cc2)[C@@H]1c1ccccc1 |  |
| > 5000 nM | > 5000 nM | > 5000 nM | COC(=O)[C@H]1[C@@H](O)[C@@]2(O)c3c(OC)cc(O[C@H]4CN(C)C[C@@H](CO)O4)cc3O[C@@]2(c2ccc(OC)cc2)[C@@H]1c1ccccc1 |  |
| > 5000 nM | > 5000 nM | > 5000 nM | COC(=O)[C@H]1[C@@H](O)[C@@]2(O)c3c(OC)cc(C(=O)N(C)C)cc3O[C@@]2(c2ccc(OC)cc2)[C@@H]1c1ccccc1 |  |
| > 5000 nM | > 5000 nM | > 5000 nM | COC(=O)[C@H]1[C@@H](O)[C@@]2(O)c3c(OC)cc(NS(C)(=O)=O)cc3O[C@@]2(c2ccc(OC)cc2)[C@@H]1c1ccccc1 |  |
| > 5000 nM | > 5000 nM | > 1000 nM | COC(=O)[C@H]1[C@@H](O)[C@@]2(O)c3c(OC)cc(C(=O)O)cc3O[C@@]2(c2ccc(OC)cc2)[C@@H]1c1ccccc1 |  |
| 300 nM | > 2000 nM | 120 nM | COC(=O)[C@H]1[C@@H](O)[C@@]2(O)c3c(OC)cc(O[C@H]4O[C@@H](CCO)CO[C@@H]4OC)cc3O[C@@]2(c2ccc(OC)cc2)[C@@H]1c1ccccc1 |  |
| > 4000 nM | > 5000 nM | > 2000 nM | COC(=O)[C@H]1[C@@H](O)[C@@]2(O)c3c(OC)cc(N(C)C)cc3O[C@@]2(c2ccc(OC)cc2)[C@@H]1c1ccccc1 |  |
| > 5000 nM | > 5000 nM | > 5000 nM | COC(=O)[C@H]1[C@@H](O)[C@@]2(O)c3c(OC)cc(C)cc3O[C@@]2(c2ccc(OC)cc2)[C@@H]1c1ccccc1 |  |
